Results from ChEMBL document CHEMBL4610112, “Novel Pyrrolopyridone Bromodomain and Extra-Terminal Motif (BET) Inhibitors Effective in Endocrine-Resistant ER+ Breast Cancer with Acquired Resistance to Fulvestrant and Palbociclib” (J Med Chem, 2020).
Active and inactive are the calls of the source.

Assays:
[1] = biological target: CYP3A4 (Homo sapiens, UniProt P08684); assay: Inhibition of human CYP3A4 at 10 uM; format: ADME
[2] = system: MCF7:CFR; assay: Growth inhibition of fulvestrant-resistant human MCF7:CFR 3D spheroid cells at 100 nM supplemented with fresh medium containing compound every 2 to 3 days for 9 days by celltitre-glo assay relative to control; format: functional
Method in brief: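 MCF-7:CFR cells seeded at 1000 cells/well in ultralow-attachment round-bottom plates and grown 24 h untreated as spheroids. Half the medium then replaced with 2× treatment medium, repeated every 2–3 days. Viability read by CellTiter-Glo 3D luminescence at day 9 and normalized to blank (medium plus reagent).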

[3] = system: MCF7:CFR; assay: Growth inhibition of fulvestrant-resistant human MCF7:CFR cells at < 300 nM treated for 3 hrs followed by compound washout and measured after 5 days by Hoechst 33342 dye based imaging analysis; format: functional, cell-based
[4] = system: MCF7:CFR; assay: Down regulation of c-MYC gene expression in fulvestrant-resistant human MCF7:CFR cells at 100 nM measured after 24 hrs; format: functional, cell-based
Method in brief: (§1)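 MCF-7:CFR cells exposed to compound at 100 nM, with DMSO (0.01%) as control, for 24 h. RNA extracted and analysed by RNA-seq. Values are log2-fold changes in gene expression against the vehicle control.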

[5] = system: MCF7:CFR; assay: Up regulation of CDKN1B gene expression in fulvestrant-resistant human MCF7:CFR cells at 100 nM measured after 24 hrs; format: functional, cell-based; method in brief: as §1
[6] = Growth inhibition of fulvestrant-resistant human MCF7:CFR cells measured after 5 days by Hoechst 33342 dye based imaging analysis; format: functional, cell-based; details: 120 h
Method in brief: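 MCF-7:CFR cells kept 2 days in phenol red-free RPMI 1640 with 10% charcoal–dextran FBS, then seeded at 2000 cells/well. Single treatment at 0.1 nM–10 μM (0.1% DMSO final) for 5 days. Nuclei stained with Hoechst 33342 and counted by imaging. Survival normalized to DMSO (100%) and JQ1 3 μM (0%). Mean ± SEM from at least two passages, triplicates in each.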

[7] = system: MCF7:CFR; assay: Down regulation of cyclin-D gene expression in fulvestrant-resistant human MCF7:CFR cells at 100 nM measured after 24 hrs; format: functional, cell-based; method in brief: as §1
[8] = system: MCF7:CFR; assay: Down regulation of n-MYC gene expression in fulvestrant-resistant human MCF7:CFR cells at 100 nM measured after 24 hrs; format: functional, cell-based; method in brief: as §1
[9] = Protein binding in plasma (unknown origin); format: ADME, cell-free; details: human
Method in brief: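 Protein binding reported as percent bound, ketoconazole as reference compound. Run by a contract lab.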

[10] = biological target: CYP2D6 (Homo sapiens, UniProt P10635); assay: Inhibition of human CYP2D6 at 10 uM; format: ADME
CYP2D6, sequence (P10635 whole entry): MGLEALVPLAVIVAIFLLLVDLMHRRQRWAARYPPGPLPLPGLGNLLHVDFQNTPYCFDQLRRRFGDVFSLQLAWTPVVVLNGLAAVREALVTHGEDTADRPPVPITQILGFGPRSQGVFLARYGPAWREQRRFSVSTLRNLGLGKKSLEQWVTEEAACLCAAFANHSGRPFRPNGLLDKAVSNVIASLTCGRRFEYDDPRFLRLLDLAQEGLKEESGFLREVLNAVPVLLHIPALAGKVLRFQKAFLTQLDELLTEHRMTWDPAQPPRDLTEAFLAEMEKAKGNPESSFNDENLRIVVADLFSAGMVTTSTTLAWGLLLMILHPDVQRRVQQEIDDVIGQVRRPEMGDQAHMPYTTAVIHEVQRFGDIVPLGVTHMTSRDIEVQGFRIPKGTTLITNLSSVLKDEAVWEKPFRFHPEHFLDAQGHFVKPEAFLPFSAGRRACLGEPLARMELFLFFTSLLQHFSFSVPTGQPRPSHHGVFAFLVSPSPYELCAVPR

[11] = system: MCF7:TAM1; assay: Antitumor activity against human MCF7:TAM1 cells xenografted in ovariectomized athymic Nude-Foxn1 mouse assessed as tumor growth inhibition at 50 mg/kg/day, po administered via gavage for 4 weeks; format: functional, organism-based
[12] = system: MCF7:CFR; assay: Down regulation of PARP10 gene expression in fulvestrant-resistant human MCF7:CFR cells at 100 nM measured after 24 hrs; format: functional, cell-based
Method in brief: (§2)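 MCF-7:CFR cells were treated with compound at 100 nM or DMSO (0.01%) for 24 h. RNA extracted and RNA-seq performed. Output given as log2 fold change versus vehicle.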

[13] = system: MCF7:CFR; assay: Down regulation of IGFBP5 gene expression in fulvestrant-resistant human MCF7:CFR cells at 100 nM measured after 24 hrs; format: functional, cell-based; method in brief: as §2
[14] = system: MCF7:CFR; assay: Down regulation of BCL2L1 gene expression in fulvestrant-resistant human MCF7:CFR cells at 100 nM measured after 24 hrs; format: functional, cell-based; method in brief: as §2
[15] = system: MCF7:CFR; assay: Growth inhibition of fulvestrant-resistant human MCF7:CFR cells at 1 to 30 nM treated for 3 hrs followed by compound washout and measured after 5 days by Hoechst 33342 dye based imaging analysis; format: functional, cell-based
Method in brief: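 MCF-7:CFR cells grown 2 days in phenol red-free RPMI/10% charcoal-dextran FBS, then seeded at 2000 cells/well. Treated next day; medium replaced with normal growth medium after 3 h. On day 5, cells stained with Hoechst 33342 and counted by imaging. Survival normalized to DMSO (100%) and JQ1 3 μM (0%).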

[16] = species on record: Homo sapiens; assay: Growth inhibition of tamoxifen and palbociclib-resistant human MCF7:CPR cells measured after 5 days by Hoechst 33342 dye based imaging analysis; format: functional
Method in brief: (§3)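 Cells seeded at 2000/well in their maintenance medium, treated once the next day with compound (0.1 nM–10 μM; 0.1% DMSO final). Day 5 Hoechst 33342 staining with imaging count. Survival normalized to DMSO (100%) and JQ1 3 μM (0%). IC50 given as mean ± SEM from at least two passages, each in triplicate.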

[17] = system: MCF7:CFR; assay: Down regulation of NUPR1 gene expression in fulvestrant-resistant human MCF7:CFR cells at 100 nM measured after 24 hrs; format: functional, cell-based; method in brief: as §2
[18] = system: MCF7:CFR; assay: Up regulation of CASP3 gene expression in fulvestrant-resistant human MCF7:CFR cells at 100 nM measured after 24 hrs; format: functional, cell-based
Method in brief: (§4)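 MCF-7:CFR cells (fulvestrant-resistant, kept in 200 nM fulvestrant in phenol red-free stripped RPMI-1640) treated with 100 nM compound or DMSO (0.01%) for 24 h. RNA extracted and RNA-seq performed, expression reported as log2 fold change versus vehicle.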

[19] = system: MCF7:CFR; assay: Down regulation of HIST1H3B gene expression in fulvestrant-resistant human MCF7:CFR cells at 100 nM measured after 24 hrs; format: functional, cell-based; method in brief: as §2
[20] = species on record: Homo sapiens; assay: Growth inhibition of tamoxifen-resistant human MCF7:5C cells measured after 5 days by Hoechst 33342 dye based imaging analysis; format: functional; method in brief: as §3
[21] = system: MCF7:CFR; assay: Down regulation of ZMYND8 gene expression in fulvestrant-resistant human MCF7:CFR cells at 100 nM measured after 24 hrs; format: functional, cell-based; method in brief: as §2
[22] = system: MCF7:CFR; assay: Down regulation of ESR1 gene expression in fulvestrant-resistant human MCF7:CFR cells at 100 nM measured after 24 hrs; format: functional, cell-based; method in brief: as §2
[23] = system: MCF7:CFR; assay: Up regulation of CASP6 gene expression in fulvestrant-resistant human MCF7:CFR cells at 100 nM measured after 24 hrs; format: functional, cell-based; method in brief: as §4
[24] = system: MCF7:CFR; assay: Up regulation of CASP9 gene expression in fulvestrant-resistant human MCF7:CFR cells at 100 nM measured after 24 hrs; format: functional, cell-based; method in brief: as §4
[25] = system: MCF7:CFR; assay: Down regulation of CCDC170 gene expression in fulvestrant-resistant human MCF7:CFR cells at 100 nM measured after 24 hrs; format: functional, cell-based; method in brief: as §2
[26] = system: MCF7:TAM1; assay: Growth inhibition of tamoxifen-resistant human MCF7:TAM1 cells measured after 5 days by Hoechst 33342 dye based imaging analysis; format: functional, cell-based; method in brief: as §3
[27] = system: MCF7:CFR; assay: Up regulation of RIPK1 gene expression in fulvestrant-resistant human MCF7:CFR cells at 100 nM measured after 24 hrs; format: functional, cell-based; method in brief: as §4
[28] = species on record: Homo sapiens; assay: Growth inhibition of human T47D:TDG cells harboring ESR1 D538G mutant measured after 5 days by Hoechst 33342 dye based imaging analysis; format: functional; method in brief: as §3
[29] = system: MCF7:CFR; assay: Down regulation of c-MET gene expression in fulvestrant-resistant human MCF7:CFR cells at 100 nM measured after 24 hrs; format: functional, cell-based; method in brief: as §2
[30] = system: MCF7:CFR; assay: Down regulation of CLEC3A gene expression in fulvestrant-resistant human MCF7:CFR cells at 100 nM measured after 24 hrs; format: functional, cell-based; method in brief: as §2
[31] = system: MCF7:CFR; assay: Down regulation of BCAS1 gene expression in fulvestrant-resistant human MCF7:CFR cells at 100 nM measured after 24 hrs; format: functional, cell-based; method in brief: as §2
[32] = system: MCF7:CFR; assay: Down regulation of KRT83 gene expression in fulvestrant-resistant human MCF7:CFR cells at 100 nM measured after 24 hrs; format: functional, cell-based; method in brief: as §2
[33] = system: T47D; assay: Growth inhibition of tamoxifen-sensitive human T47D cells measured after 5 days by Hoechst 33342 dye based imaging analysis; format: functional, cell-based; method in brief: as §3
[34] = system: MCF7:CFR; assay: Down regulation of ERBB3 gene expression in fulvestrant-resistant human MCF7:CFR cells at 100 nM measured after 24 hrs; format: functional, cell-based; method in brief: as §2
[35] = system: MCF7:CFR; assay: Up regulation of APAF1 gene expression in fulvestrant-resistant human MCF7:CFR cells at 100 nM measured after 24 hrs; format: functional, cell-based; method in brief: as §4
[36] = system: MCF7:CFR; assay: Down regulation of NRAS gene expression in fulvestrant-resistant human MCF7:CFR cells at 100 nM measured after 24 hrs; format: functional, cell-based; method in brief: as §2
[37] = species on record: Homo sapiens; assay: Growth inhibition of tamoxifen-sensitive human MCF7:WS8 cells measured after 5 days by Hoechst 33342 dye based imaging analysis; format: functional; method in brief: as §3
[38] = system: MCF7:TAM1; assay: Antitumor activity against human MCF7:TAM1 cells xenografted in ovariectomized athymic Nude-Foxn1 mouse assessed as tumor growth inhibition at 30 mg/kg/day, po administered via gavage for 4 weeks in presence of fulvestrant; format: functional, organism-based
Method in brief: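 MCF-7:Tam1 tumours established in 4–6 week old female ovariectomized athymic nude mice given daily tamoxifen 1.5 mg/mouse. […] Fulvestrant 1 (mg/mouse)/week sc. Tumour volume measured weekly by calipers as length × width² × π/6.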

[39] = system: MCF7:CFR; assay: Down regulation of BCL2 gene expression in fulvestrant-resistant human MCF7:CFR cells at 100 nM measured after 24 hrs; format: functional, cell-based; method in brief: as §2
[40] = system: MCF7:CFR; assay: Down regulation of IFI44L gene expression in fulvestrant-resistant human MCF7:CFR cells at 100 nM measured after 24 hrs; format: functional, cell-based; method in brief: as §2
[41] = system: MCF7:TAM1; assay: Antitumor activity against human MCF7:TAM1 cells xenografted in ovariectomized athymic Nude-Foxn1 mouse assessed as tumor growth inhibition at 50 mg/kg/day, po administered via gavage for 4 weeks in presence of fulvestrant; format: functional, organism-based
Method in brief: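 Orthotopic xenografts of MCF-7:Tam1 cells in 4–6 week old female ovariectomized athymic nude (nude/Foxn1) mice, established with daily tamoxifen 1.5 mg/mouse. Daily oral gavage at 50 (mg/kg)/day for 4 weeks in 0.5% (w/v) HPMC/TWEEN80 1% in water, given alongside fulvestrant 1 mg/mouse/week sc. Tumor volume measured weekly by caliper as length × width² × π/6. TGI computed from day 28 versus initial volumes, relative to vehicle.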

CYP3A4, sequence (P08684 whole entry): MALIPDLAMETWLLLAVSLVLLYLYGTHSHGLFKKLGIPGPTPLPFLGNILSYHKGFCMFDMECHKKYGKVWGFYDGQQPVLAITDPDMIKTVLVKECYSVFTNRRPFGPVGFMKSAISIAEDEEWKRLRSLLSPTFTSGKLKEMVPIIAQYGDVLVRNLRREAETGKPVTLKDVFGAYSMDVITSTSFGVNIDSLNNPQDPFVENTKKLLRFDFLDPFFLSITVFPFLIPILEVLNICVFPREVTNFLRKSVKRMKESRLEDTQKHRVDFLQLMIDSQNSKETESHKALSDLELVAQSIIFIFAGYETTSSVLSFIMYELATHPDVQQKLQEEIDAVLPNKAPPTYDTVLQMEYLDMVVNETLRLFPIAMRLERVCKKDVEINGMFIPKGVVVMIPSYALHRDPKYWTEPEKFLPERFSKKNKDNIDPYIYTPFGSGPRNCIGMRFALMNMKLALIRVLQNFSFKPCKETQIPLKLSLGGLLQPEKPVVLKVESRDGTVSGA

Cc1ncc2n1-c1ccc(Cl)cc1C(c1ccccc1F)=NC2 [MIDAZOLAM]
99.5%: inhibition at 10 µM [1]

Cc1sc2c(c1C)C(c1ccc(Cl)cc1)=N[C@@H](CC(=O)OC(C)(C)C)c1nnc(C)n1-2
90 nM: IC50 [6]
inactive: growth inhibition (GI) [3]
active: growth inhibition (GI) [2] | Activity [4] | Activity [5] | Activity [7] | Activity [8]

CC(=O)N1CCN(c2ccc(OCC3COC(Cn4ccnc4)(c4ccc(Cl)cc4Cl)O3)cc2)CC1 (stereo not given) [KETOCONAZOLE]
98.35%: PPB [9]

COc1ccc2c(c1)[C@]13CCCC[C@@H]1[C@H](C2)N(C)CC3 [DEXTROMETHORPHAN]
94.4%: inhibition at 10 µM [10]

CC/C(=C(\c1ccccc1)c1ccc(OCCN(C)C)cc1)c1ccccc1
inactive: TGI [11]

CCS(=O)(=O)Nc1cc(-c2cn(C)c3c(=O)[nH]ccc23)cc2c1ccn2C(C)(c1ccccn1)c1ccccn1
active: Activity [12] | Activity [13] | Activity [14] | growth inhibition (GI) [15] | growth inhibition (GI) [16] Dose-dependent effect | Activity [17] | Activity [18] | Activity [19] | Activity [4] | growth inhibition (GI) [20] Dose-dependent effect | Activity [21] | Activity [22] | Activity [23] | Activity [24] | Activity [5] | Activity [25] | growth inhibition (GI) [26] Dose-dependent effect | Activity [27] | growth inhibition (GI) [28] Dose-dependent effect | Activity [29] | Activity [30] | Activity [31] | Activity [32] | growth inhibition (GI) [33] Dose-dependent effect | Activity [34] | Activity [7] | Activity [35] | Activity [36] | growth inhibition (GI) [37] Dose-dependent effect | TGI [38] | Activity [8] | Activity [39] | Activity [40]

CCNC(=O)C[C@@H]1N=C(c2ccc(Cl)cc2)c2cc(OC)ccc2-n2c(C)nnc21
active: TGI [41]
